Reference: ChEMBL document CHEMBL4387709, “Discovery of Quinoline Analogues as Potent Antivirals against Enterovirus D68 (EV-D68)” (J Med Chem, 2019)
Activity calls are given as the source filed them. The calls are words filed in the database; no cut-off is given here.

Tests used:
enterovirus D68 [1] = test: Antiviral activity against Enterovirus D68 US/MO/14-18947 infected in human RD cells assessed as inhibition of virus-induced cytopathic effect incubated for 5 mins under shaking condition and measured after 3 days by neutral red dye-based photometric method; type: functional, organism-based; conditions: Enterovirus D, US/MO/14-18947, RD
Summary of the method: (§1)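 RD cells seeded one day ahead to ~90% confluence, PBS (Mg/Ca) wash, infected at ~MOI 0.01 with EV-D68 in DMEM/2% FBS/30 mM MgCl2 at 33 °C, 5% CO2. Compounds and 1% P/S added after 1 h. Plates shaken ~5 min, held 3 days, viable cells stained with neutral red (66 µg/ml), A540 read. EC50 from dose-response fits, triplicates.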

[2] = Selectivity index, ratio of CC50 for human A172 cells to EC50 for Enterovirus D68 US/KY/14-18953 infected in human A172 cells; type: toxicity, cell-based; conditions: read-out: Ratio CC50/EC50
Summary of the method: (§2)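 A172 cells kept in DMEM with 10% FBS and 1% P/S, grown to about 90% confluency, then infected at MOI about 0.3 in DMEM with 2% FBS and 30 mM MgCl2 at 33 °C. After 1 h, P/S and compounds were added. Viable cells were stained with neutral red after 3 days (A540). CC50 came from the same assay without virus. EC50 and CC50 were fitted from triplicate dose-response data, and SI = CC50/EC50.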

Influenza A virus = test: Antiviral activity against Influenza A virus (A/California/07/2009(H1N1)) at 10 uM after 2 days by plaque assay; type: functional, organism-based
enterovirus D68 [3] = test: Antiviral activity against Enterovirus D68 US/IL/14-18956 infected in human RD cells assessed as inhibition of virus-induced cytopathic effect incubated for 5 mins under shaking condition and measured after 3 days by neutral red dye-based photometric method; type: functional, organism-based; conditions: Enterovirus D, US/IL/14-18956, RD; summary of the method: as §1
enterovirus D68 [4] = test: Antiviral activity against Enterovirus D68 US/MO/14-18947 infected in human A172 cells assessed as inhibition of virus-induced cytopathic effect incubated for 5 mins under shaking condition and measured after 3 days by neutral red dye-based photometric method; type: functional, organism-based; conditions: Enterovirus D, US/MO/14-18947, A 172
Summary of the method: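 A172 cells (DMEM, 10% FBS) grown ~90% confluent, infected with EV-D68 at ~MOI 0.3 in DMEM/2% FBS/30 mM MgCl2 and kept at 33 °C. P/S and compounds added 1 h later. Brief orbital shaking, then 3-day incubation. Neutral red staining with 540 nm absorbance. EC50 from best-fit dose-response curves in triplicate.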

[5] = Selectivity index, ratio of CC50 for human RD cells to EC50 for Enterovirus D68 US/KY/14-18953 infected in human RD cells; type: toxicity, cell-based; conditions: read-out: Ratio CC50/EC50
A 172 = test: Cytotoxicity against human A172 cells after 3 days by neutral red dye-based photometric method; type: cell-based; conditions: a 172, 72 h
Summary of the method: (§3)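 Uninfected cells run as in the CPE assay (33 °C, 3 days, same media) with compound. Viability by neutral red staining and 540 nm absorbance. CC50 from dose-response curves, triplicate experiments.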

RD [6] = test: Inhibition of 2C protein in Enterovirus D68 US/KY/14-18953 infected in human RD cells assessed as reduction of viral RNA synthesis at 1 uM measured at 9 hrs post infection by reagent-based RT-qPCR method relative to control; type: cell-based
Summary of the method: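 DNase-treated. 1.2 µg reverse-transcribed with oligo(dT)18. qPCR run 95 °C 10 min, then 40 cycles of 95 °C 15 s/60 °C 60 s, with melt curve. Compared with DMSO control, one-way ANOVA, mean of two experiments ± SD.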

RD [7] = test: Inhibition of 2C protein in Enterovirus D68 US/KY/14-18953 infected in human RD cells assessed as reduction of VP1 expression at 1 uM measured at 9 hrs post infection by DAPI-staining based microscopy; type: cell-based
Summary of the method: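 Fixed at 9 hpi (4% formaldehyde), 0.2% Triton X-100 permeabilized, blocked with 10% bovine serum. Stained with rabbit anti-VP1 plus Alexa-488 secondary, nuclei with 300 nM DAPI. Confocal microscopy.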

[8] = Selectivity index, ratio of CC50 for human A172 cells to EC50 for Enterovirus D68 US/MO/14-18947 infected in human A172 cells; type: toxicity, cell-based; conditions: read-out: Ratio CC50/EC50; summary of the method: as §2
A549 = test: Cytotoxicity against human A549 cells after 3 days by neutral red dye-based photometric method; type: cell-based; conditions: a549, 72 h; summary of the method: as §3
[9] = Selectivity index, ratio of CC50 for human RD cells to EC50 for Enterovirus D68 US/IL/14-18956 infected in human RD cells; type: toxicity, cell-based; conditions: read-out: Ratio CC50/EC50
Summary of the method: (§4)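 RD cells in DMEM with 10% FBS were infected at about 90% confluency at MOI about 0.01, giving full CPE by 3 days, in DMEM with 2% FBS and 30 mM MgCl2 at 33 °C. Compounds and P/S were added 1 h after infection. Viability was read by neutral red uptake (A540). CC50 came from uninfected cells. Means were from triplicates, and SI = CC50/EC50.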

enterovirus D68 [10] = test: Antiviral activity against Enterovirus D68 US/KY/14-18953 infected in human RD cells assessed as inhibition of virus-induced cytopathic effect incubated for 5 mins under shaking condition and measured after 3 days by neutral red dye-based photometric method; type: functional, organism-based; conditions: Enterovirus D, US/KY/14-18953, RD; summary of the method: as §1
SH-SY5Y = test: Cytotoxicity against human SH-SY5Y cells after 3 days by neutral red dye-based photometric method; type: cell-based; conditions: 72 h; summary of the method: as §3
[11] = Selectivity index, ratio of CC50 for human RD cells to EC50 for Enterovirus D68 US/MO/14-18947 infected in human RD cells; type: toxicity, cell-based; conditions: read-out: Ratio CC50/EC50
enterovirus D68 [12] = test: Antiviral activity against Enterovirus D68 […] infected in human RD cells assessed as inhibition of virus-induced cytopathic effect incubated for 5 mins under shaking condition and measured after 3 days by neutral red dye-based photometric method; type: functional, organism-based; conditions: Enterovirus D; summary of the method: as §1
[13] = Selectivity index, ratio of CC50 for human RD cells to EC50 for Enterovirus D68 US/MO/14-18949 infected in RD human cells; type: toxicity, cell-based; conditions: read-out: Ratio CC50/EC50
enterovirus D68 [14] = test: Antiviral activity against Enterovirus D68 US/MO/14-18947 infected in human SH-SY5Y cells assessed as inhibition of virus-induced cytopathic effect incubated for 5 mins under shaking condition and measured after 3 days by neutral red dye-based photometric method; type: functional, organism-based; conditions: Enterovirus D, US/MO/14-18947, SH-SY5Y
Summary of the method: (§5)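 Virus at ~MOI 1 applied to SH-SY5Y cells (50% DMEM/50% F-12, 10% FBS) at ~90% confluence in DMEM/2% FBS/30 mM MgCl2 at 33 °C. Compounds added after 1 h with 1% P/S, shaken ~5 min, incubated 3 days. Viability read by neutral red uptake (A540). EC50 fitted from dose-response, triplicate.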

[15] = Selectivity index, ratio of CC50 for human RD cells to EC50 for Enterovirus D68 […] infected in human RD cells; type: toxicity, cell-based; conditions: read-out: Ratio CC50/EC50; summary of the method: as §4
RD [16] = test: Cytotoxicity against human RD cells after 3 days by neutral red dye-based photometric method; type: cell-based; conditions: rd, 72 h
enterovirus D68 [17] = test: Antiviral activity against Enterovirus D68 US/KY/14-18953 infected in human SH-SY5Y cells assessed as inhibition of virus-induced cytopathic effect incubated for 5 mins under shaking condition and measured after 3 days by neutral red dye-based photometric method; type: functional, organism-based; conditions: Enterovirus D, US/KY/14-18953, SH-SY5Y; summary of the method: as §5

## O=C(NCCN1CCCC1)c1cc(-c2cccs2)nc2ccccc12
Enterovirus D68 [1]
  EC50: 60 nM
[2]
  selectivity ratio: 1310
Influenza A virus
  Activity: inactive
Enterovirus D68 [3]
  EC50: 50 nM
Enterovirus D68 [4]
  EC50: 200 nM
[5]
  selectivity ratio: 667
A 172
  CC50: 65400 nM
RD [6]
  inhibition: > 99%
RD [7]
  inhibition: Active
[8]
  selectivity ratio: 327
A549
  CC50: 83200 nM
[9]
  selectivity ratio: 800
Enterovirus D68 [10]
  EC50: 60 nM
SH-SY5Y
  CC50: 93300 nM
[11]
  selectivity ratio: 667
Enterovirus D68 [12]
  EC50: 70 nM
[13]
  selectivity ratio: 800
Enterovirus D68 [14]
  EC50: 20 nM
[15]
  selectivity ratio: 571
RD [16]
  CC50: 40000 nM
Enterovirus D68 [17]
  EC50: 100 nM
